Data as given in ChEMBL document CHEMBL1158962, “Isolation and characterization of two antimicrobial agents from mace (Myristica fragrans)” (1991).
Converted amounts (≈) assume the structure as drawn.

Assays:
Format in all cases: functional
Candida albicans [1] = experiment: Antimicrobial activity against Candida albicans 3153 after 24 hrs by agar dilution method
How it was run: (§1)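 Agar dilution. Each test substance was first taken at 320 µg per 0.1 ml DMSO, mixed with 10 ml warm nutrient agar (45-50°) and left to set. C. albicans strains were streaked radially and incubated at 30°. MIC was the lowest drug concentration with no growth, read at 24 h and at 48 h. Nystatin was the positive control.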

Bacillus subtilis [2] = experiment: Antimicrobial activity against Bacillus subtilis NCTC 10400 after 24 hrs by agar dilution method; details: NCTC 10400, 24 h
How it was run: as §1, with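 “set. NCTC bacteria” for “set. C. albicans strains”, “at 37°.” for “at 30°.”, “concentration showing” for “concentration with”, “h. Chloramphenicol” for “h. Nystatin”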

Staphylococcus aureus [3] = experiment: Antimicrobial activity against Staphylococcus aureus NCTC 6571 after 24 hrs by agar dilution method; details: NCTC 6571, 24 h
How it was run: as §1, with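 “set. NCTC bacteria” for “set. C. albicans strains”, “at 37°.” for “at 30°.”, “concentration showing” for “concentration with”, “h. Chloramphenicol” for “h. Nystatin”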

Enterococcus durans [4] = experiment: Antimicrobial activity against Streptococcus durans NCTC 8307 after 24 hrs by agar dilution method; details: NCTC 8307, 24 h
How it was run: as §1, with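 “set. NCTC bacteria” for “set. C. albicans strains”, “at 37°.” for “at 30°.”, “concentration showing” for “concentration with”, “h. Chloramphenicol” for “h. Nystatin”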

Enterococcus durans [5] = experiment: Antimicrobial activity against Streptococcus durans NCTC 8307 after 48 hrs by agar dilution method; details: NCTC 8307, 48 h
How it was run: as §1, with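 “set. NCTC bacteria” for “set. C. albicans strains”, “at 37°.” for “at 30°.”, “concentration showing” for “concentration with”, “h. Chloramphenicol” for “h. Nystatin”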

Candida albicans [6] = experiment: Antimicrobial activity against Candida albicans 3110 after 48 hrs by agar dilution method; how it was run: as §1
Candida albicans [7] = experiment: Antimicrobial activity against Candida albicans ATCC 12301 after 48 hrs by agar dilution method; how it was run: as §1
Candida albicans [8] = experiment: Antimicrobial activity against Candida albicans ATCC 12301 after 24 hrs by agar dilution method; how it was run: as §1
Staphylococcus aureus [9] = experiment: Antimicrobial activity against Staphylococcus aureus NCTC 6571 after 48 hrs by agar dilution method; details: NCTC 6571, 48 h
How it was run: as §1, with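 “set. NCTC bacteria” for “set. C. albicans strains”, “at 37°.” for “at 30°.”, “concentration showing” for “concentration with”, “h. Chloramphenicol” for “h. Nystatin”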

Bacillus subtilis [10] = experiment: Antimicrobial activity against Bacillus subtilis NCTC 10400 after 48 hrs by agar dilution method; details: NCTC 10400, 48 h
How it was run: as §1, with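 “set. NCTC bacteria” for “set. C. albicans strains”, “at 37°.” for “at 30°.”, “concentration showing” for “concentration with”, “h. Chloramphenicol” for “h. Nystatin”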

Candida albicans [11] = experiment: Antimicrobial activity against Candida albicans 3110 after 24 hrs by agar dilution method; how it was run: as §1
Candida albicans [12] = experiment: Antimicrobial activity against Candida albicans 3153 after 48 hrs by agar dilution method; how it was run: as §1
[13] = ATCC 10231, 48 h, in the assay text read “ATCC 10231” for “ATCC 12301”
[14] = ATCC 10231, 24 h, in the assay text read “ATCC 10231” for “ATCC 12301”, read-out: MIC
[15] = Candida albicans, 3110, 24 h, read-out: MIC
[16] = Candida albicans, 3153, 24 h, read-out: MIC
[17] = ATCC 10231, 24 h, in the assay text read “ATCC 10231” for “ATCC 12301”
[18] = Candida albicans, 3110, 48 h, read-out: MIC
[19] = ATCC 10231, 48 h, in the assay text read “ATCC 10231” for “ATCC 12301”, read-out: MIC
[20] = Candida albicans, 3153, 48 h, read-out: MIC

Molecule	MIC (Bacillus subtilis [2]) [µg/mL]	MIC (Staphylococcus aureus [3]; read-out: MIC) [µg/mL]	MIC (Enterococcus durans [4]) [µg/mL]	MIC (Candida albicans [8]; [14]) [µg/mL]	MIC (Candida albicans [11]; [15]) [µg/mL]	MIC (Candida albicans [1]; [16]) [µg/mL]	MIC (Candida albicans [11]; Candida albicans, 3110, 24 h) [µg/mL]	MIC (Bacillus subtilis [2]; read-out: MIC) [µg/mL]	MIC (Enterococcus durans [4]; read-out: MIC) [µg/mL]	MIC (Enterococcus durans [5]; read-out: MIC) [µg/mL]	MIC (Staphylococcus aureus [9]; read-out: MIC) [µg/mL]	MIC (Bacillus subtilis [10]; read-out: MIC) [µg/mL]	further results
COc1cccc(OC)c1C(=O)CCCCCCCCc1ccc(O)cc1	> 32	32 (≈ 86.4 µM)	> 32	< 32	< 32								MIC (Candida albicans [1]; Candida albicans, 3153, 24 h): > 32 µg/mL; MIC (Enterococcus durans [5]): > 32 µg/mL; MIC (Candida albicans [6]; Candida albicans, 3110, 48 h): > 32 µg/mL; MIC (Candida albicans [7]; [13]): > 32 µg/mL; MIC (Staphylococcus aureus [9]): > 32 µg/mL; MIC (Bacillus subtilis [10]): > 32 µg/mL; MIC (Candida albicans [12]; Candida albicans, 3153, 48 h): > 32 µg/mL
NYSTATIN													MIC (Candida albicans [1]): 2 µg/mL; MIC (Candida albicans [6]): 4 µg/mL; MIC (Candida albicans [7]): 4 µg/mL; MIC (Candida albicans [8]): 2 µg/mL; MIC (Candida albicans [11]): 2 µg/mL; MIC (Candida albicans [12]): 4 µg/mL
COc1ccc(CCCCCCCCC(=O)c2c(OC)cccc2OC)cc1	> 32		> 32	< 32		< 32	> 32						MIC (Staphylococcus aureus [3]): > 32 µg/mL
Oc1ccc(CCCCCCCCC(O)c2c(O)cccc2O)cc1 (centres undefined)		8 (≈ 23.2 µM)				32 (≈ 92.9 µM)	> 32	4 (≈ 11.6 µM)	8 (≈ 23.2 µM)	16 (≈ 46.5 µM)	16 (≈ 46.5 µM)	4 (≈ 11.6 µM)	MIC (Candida albicans [6]; Candida albicans, 3110, 48 h): > 32 µg/mL; MIC (Candida albicans [7]; [13]): > 32 µg/mL; MIC (Candida albicans [8]; [17]): > 32 µg/mL; MIC (Candida albicans [12]; Candida albicans, 3153, 48 h): > 32 µg/mL
Oc1ccc(CCCCCCCCCc2c(O)cccc2O)cc1		4 (≈ 12.2 µM)		16 (≈ 48.7 µM)	8 (≈ 24.4 µM)	8 (≈ 24.4 µM)		4 (≈ 12.2 µM)	4 (≈ 12.2 µM)	8 (≈ 24.4 µM)	4 (≈ 12.2 µM)	4 (≈ 12.2 µM)	MIC (Candida albicans [6]; [18]): 8 µg/mL (≈ 24.4 µM); MIC (Candida albicans [7]; [19]): 16 µg/mL (≈ 48.7 µM); MIC (Candida albicans [12]; [20]): 8 µg/mL (≈ 24.4 µM)
O=C(CCCCCCCCc1ccc(O)cc1)c1c(O)cccc1O [MALABARICONE B]		1 (≈ 2.92 µM)		16 (≈ 46.7 µM)	8 (≈ 23.4 µM)	4 (≈ 11.7 µM)		1 (≈ 2.92 µM)	1 (≈ 2.92 µM)	2 (≈ 5.84 µM)	1 (≈ 2.92 µM)	1 (≈ 2.92 µM)	MIC (Candida albicans [6]; [18]): 8 µg/mL (≈ 23.4 µM); MIC (Candida albicans [7]; [19]): 16 µg/mL (≈ 46.7 µM); MIC (Candida albicans [12]; [20]): 8 µg/mL (≈ 23.4 µM)
O=C(CCCCCCCCc1ccc(O)c(O)c1)c1c(O)cccc1O [MALABARICONE C]		4 (≈ 11.2 µM)		32 (≈ 89.3 µM)	8 (≈ 22.3 µM)	8 (≈ 22.3 µM)		2 (≈ 5.58 µM)	4 (≈ 11.2 µM)	8 (≈ 22.3 µM)	8 (≈ 22.3 µM)	2 (≈ 5.58 µM)	MIC (Candida albicans [6]; [18]): 8 µg/mL (≈ 22.3 µM); MIC (Candida albicans [7]; [19]): 32 µg/mL (≈ 89.3 µM); MIC (Candida albicans [12]; [20]): 8 µg/mL (≈ 22.3 µM)
COc1cccc(O)c1C(=O)CCCCCCCCc1ccc(O)cc1		4 (≈ 11.2 µM)					> 32	4 (≈ 11.2 µM)	2 (≈ 5.61 µM)	4 (≈ 11.2 µM)	4 (≈ 11.2 µM)	4 (≈ 11.2 µM)	MIC (Candida albicans [1]; Candida albicans, 3153, 24 h): > 32 µg/mL; MIC (Candida albicans [8]; [17]): > 32 µg/mL
O=C(N[C@H](CO)[C@H](O)c1ccc([N+](=O)[O-])cc1)C(Cl)Cl [CHLORAMPHENICOL]		4 (≈ 12.4 µM)						4 (≈ 12.4 µM)	1 (≈ 3.09 µM)	4 (≈ 12.4 µM)	4 (≈ 12.4 µM)	4 (≈ 12.4 µM)	
CC(=O)c1c(O)cccc1O	> 32		> 32		< 32								MIC (Candida albicans [1]; Candida albicans, 3153, 24 h): > 32 µg/mL; MIC (Staphylococcus aureus [3]): > 32 µg/mL; MIC (Candida albicans [8]; [17]): > 32 µg/mL
COc1ccc(CCCCCCCCC(=O)c2c(O)cccc2OC)cc1	> 32		> 32	< 32		< 32	> 32						MIC (Staphylococcus aureus [3]): > 32 µg/mL
